Measured values from different studies.
Each line is one published result; the experiments were not run side by side.
DHFR: Dihydrofolate reductase (DHFR, Homo sapiens, UniProt P00374)
HTR2B: 5-hydroxytryptamine receptor 2B (HTR2B, Homo sapiens, UniProt P41595)
TOP2A: DNA topoisomerase 2-alpha (TOP2A, Homo sapiens, UniProt P11388)
FAAH: Fatty-acid amide hydrolase 1 (FAAH, Homo sapiens, UniProt O00519)

Compound | target | read-out | action | method | IC50 [µM]
S=C(NN=Cc1ccc(N2CCCCC2)cc1)NC1CCCCC1 | DHFR | enzyme activity | inhibitor |  | 41.2
Cc1[nH]c2ccccc2c1SCCNC(=O)CN1CCC(C)C1 (stereo not drawn) | HTR2B | calcium signal | antagonist |  | 3.68
O=c1cc(-c2ccc(O)cc2)oc2c([C@@H]3OC[C@H](O)[C@H](O)[C@H]3O)c(O)c([C@@H]3O[C@H](CO)[C@@H](O)[C@H](O)[C@H]3O)c(O)c12 | Calcium/calmodulin-dependent protein kinase type II subunit alpha (CAMK2A, Homo sapiens, UniProt Q9UQM7) | enzyme activity | inhibitor |  | 86.1
O=C(O)/C=C/c1ccc(O)c(O)c1 | DHFR | enzyme activity | inhibitor | absorbance | 105
Cc1[nH]c2ccccc2c1C(=O)C(C)N1CCC(c2nccn2C)C1 (stereo not drawn) | HTR2B | calcium signal | antagonist |  | 0.0369
CC(C)NCC(COc1cccc2ccccc12)OC(=O)C=Cc1ccc(O)c(O)c1 (stereo not drawn) | DHFR | enzyme activity | inhibitor | absorbance | 0.048
S=C(NCCc1ccccc1)NN=Cc1ccc(N2CCCCC2)cc1 | DHFR | enzyme activity | inhibitor |  | 22.9
CC1CC2CN(C(C)C(=O)c3c[nH]c4ccccc34)CCN2C1 (stereo not drawn) | HTR2B | calcium signal | antagonist |  | 2.25
Nc1ccccc1OC(=O)C=Cc1ccc(O)c(O)c1 | DHFR | enzyme activity | inhibitor | absorbance | 16.9
O=c1nc(SCc2cc(F)cc(C(F)(F)F)c2)nc(SCc2ccc3ncsc3c2)[nH]1 | TOP2A | enzyme activity | inhibitor |  | 36.3
Cc1[nH]c2ccccc2c1SCCNC(=O)C1NCCC1C1CC1 (stereo not drawn) | 5-hydroxytryptamine receptor 2C (HTR2C, Homo sapiens, UniProt P28335) | calcium signal | antagonist |  | 38.2
O=c1nc(SCc2cc(F)cc(C(F)(F)F)c2)nc(SCc2cccc(C(F)(F)F)c2)[nH]1 | TOP2A | enzyme activity | inhibitor |  | 14.5
CN(C(=O)c1cn[nH]n1)C1CCN(CCc2cccc(Cl)c2Cl)C1 (stereo not drawn) | HTR2B | calcium signal | antagonist |  | 5.53
S=C(NN=Cc1ccc(N2CCCCC2)cc1)Nc1ccc(Br)cc1 | DHFR | enzyme activity | inhibitor |  | 26.1
O=C(c1cc(C2CCNC2)[nH]n1)N1CCC(c2cccc(Cl)c2)C1 (stereo not drawn) | HTR2B | calcium signal | antagonist |  | 16.5
Fc1ccc(NC(=S)NN=Cc2ccc(N3CCCCC3)cc2)cc1 | DHFR | enzyme activity | inhibitor |  | 24.6
O=C(Nc1ccc(-c2ccc3cccnc3c2)cc1)C1CCN(S(=O)(=O)c2ccccc2Cl)CC1 | FAAH | enzyme activity | inhibitor | fluorescence | 0.0105
O=[N+]([O-])c1ccc(NC(=S)NN=Cc2ccc(N3CCCCC3)cc2)cc1 | DHFR | enzyme activity | inhibitor |  | 16.2
O=C(Nc1ccc(-c2ccc3ccccc3n2)cc1)C1CCN(S(=O)(=O)c2ccccc2Cl)CC1 | FAAH | enzyme activity | inhibitor | fluorescence | 0.0035
S=C(NN=Cc1ccc(N2CCCCC2)cc1)Nc1c(Cl)cccc1Cl | DHFR | enzyme activity | inhibitor |  | 36.3
O=c1nc(SCc2ccc(C(F)(F)F)cc2)nc(SCc2ccc3sccc3c2)[nH]1 | TOP2A | enzyme activity | inhibitor |  | 16.3
